Laboratory results published in paper PMC5715471 (ACS chemical neuroscience, 2017).
Read-outs that look alike come from different tables or passages of the source.

Assays:
[1] = test system: mouse spared nerve injury (SNI) model; assay: Mechanical sensitivity; type: in vivo; conditions: for effect on SNI-induced mechanical hypersensitivity: single IT injection, 10 μg, vs vehicle; for time after IT injection at which efficacy was seen (onset) / time through which antipain effect persisted: IT 10 μg
Procedure, shortened: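 Male C57Bl6/J mice with SNI (peroneal and tibial sciatic branches cut, sural spared), confirmed hypersensitive 2 weeks post-surgery and screened 21–60 days after SNI. Single intrathecal 10 μg in 5 μL saline (DMSO <5%, vehicle DMSO-matched). Blinded hindpaw von Frey, modified up–down, at set times. n = 4–11. Mean ± SEM; two-way ANOVA with Bonferroni. Repeat injections ≥14 days apart.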

[2] = test system: SK-N-SH neuroblastoma cells; conditions: cited from earlier work
[3] = target: T1, σ2R/Tmem97 (Rattus norvegicus, UniProt Q5U3Y7); assay: Sigma 2 receptor competition binding with [3H]-ditolylguanidine; conditions: σ2R from rat PC12 cells
T1 sequence (Q5U3Y7 1-176): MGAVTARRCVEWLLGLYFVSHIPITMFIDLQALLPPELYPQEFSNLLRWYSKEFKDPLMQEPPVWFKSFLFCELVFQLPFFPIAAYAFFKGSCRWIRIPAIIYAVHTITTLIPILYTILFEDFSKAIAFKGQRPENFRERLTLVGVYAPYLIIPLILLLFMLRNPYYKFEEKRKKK

[4] = Blood brain barrier crossing; type: in vivo; conditions: no data or reference given
[5] = test system: mouse spared nerve injury (SNI) model; assay: Mechanical sensitivity; type: in vivo; conditions: IV 100 mg/kg
Procedure, shortened: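 Male C57Bl6/J SNI mice, hindpaw mechanical hypersensitivity confirmed 2 weeks post-surgery. Tail-vein IV injection in 100 μL sterile saline (DMSO stock diluted; vehicle DMSO-matched): test compound 10 mg/kg, gabapentin 100 mg/kg, or vehicle, n = 6 each. Blinded von Frey testing (modified up–down) at set time points. Mean ± SEM; two-way ANOVA with Bonferroni post hoc.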

[6] = in vivo; cited from earlier work

Compound: FC(F)(F)c1ccc(-c2ccc3c(c2)C2CC3CCCN2C2CCCC2)cc1 (racemic) [DKR-1051, (±)-2-Cyclopentyl-9-(4-(trifluoromethyl)phenyl)-1,2,3,4,5,6-hexa-hydro-1,6-methanobenzo[c]azocine]
- time of peak relief of mechanical hypersensitivity after dosing ([1]; IT): 48 h
- effect on SNI-induced mechanical hypersensitivity [1]: significant antimechanical hypersensitivity effects at either 24 or 48 h
- effect on intracellular Ca2+ ([2]; SK-N-SH neuroblastoma cells): induces a rapid Ca^2+ transient
- affinity at σ2R/Tmem97 (in words) [3]: high affinity
- blood brain barrier crossing [4]: cross the blood brain barrier

Compound: c1ccc(CCN2CCC3CC2c2ccccc23)cc1 (racemic) [JSS-1027, (±)-2-Phenethyl-2,3,4,5-tetrahydro-1H-1,5-methanobenzo[c]-azepine]
- time after IT injection at which efficacy was seen (onset) [1]: 48 h
- time through which antipain effect persisted [1]: 120 h
- effect on SNI-induced mechanical hypersensitivity [1]: significantly different from vehicle
- affinity at σ2R/Tmem97 (in words) [3]: low nM range

Compound: CN1CCC2CC1c1cc(N3CCOCC3)ccc12 (racemic) [JWG-1014, (±)-2-Methyl-2,3,4,5-tetrahydro-1H-1,5-methanobenzo[c]-azepin-8-yl)morpholine]
- time after IT injection at which efficacy was seen (onset) [1]: 48 h
- time through which antipain effect persisted [1]: 120 h
- effect on SNI-induced mechanical hypersensitivity [1]: significantly different from vehicle

Compound: Clc1ccc2c(c1)C1CC2CCCN1CC1CCCCC1 (racemic) [MFG-1046, (±)-9-Chloro-2-(cyclohexylmethyl)-1,2,3,4,5,6-hexahydro-1,6-methanobenzo[c]azocine]
- time after IT injection at which efficacy was seen (onset) [1]: 24 h
- time through which antipain effect persisted [1]: 72 h
- effect on SNI-induced mechanical hypersensitivity [1]: significantly different from vehicle
- affinity at σ2R/Tmem97 (in words) [3]: low nM range

Compound: NCC1(CC(=O)O)CCCCC1 [Gabapentin, reference compound]
- effect on SNI-induced mechanical hypersensitivity ([5]; 1 and 3 h after injection): completely reversed mechanical hypersensitivity
- mechanical hypersensitivity state ([5]; 24 h after injection): fully mechanically hypersensitive again

Compound: CN1CCN(c2ccc3c(c2)[C@H]2C[C@@H]3CCN2C(=O)OCc2ccccc2)CC1 [SAS-0132]
- effect of co-administration on antinociceptive action of UKH-1114 ([1]; SAS-0132 10 μg IT given at the same time as UKH-1114 10 μg): completely blocked the effect seen with UKH-1114 given alone
- effect of pretreatment on DKR-1051-induced Ca2+ transient ([2]; SK-N-SH neuroblastoma cells pretreated with SAS-0132): attenuated
- blood brain barrier crossing [6]: cross the blood brain barrier

Compound: Fc1ccc(-n2cc(CCCCN3CCC4(CC3)OCc3ccccc34)c3ccccc32)cc1 [Siramesine, reference compound]
- effect on SNI-induced mechanical hypersensitivity [1]: small inhibitory effect on mechanical hypersensitivity that was significant at 24 and 48 h
